Test results from ChEMBL document CHEMBL6083235, “Synthesis, evaluation and mechanistic insights of novel IMPDH inhibitors targeting ESKAPEE bacteria” (Eur J Med Chem, 2024).
Activity calls are given as the source filed them. No cut-off for these calls is given here.

Experiments:
[1] = biological target: T1, Inosine-5'-monophosphate dehydrogenase (Pseudomonas aeruginosa (strain ATCC 15692 / DSM 22644 / CIP 104116 / JCM14847 / LMG 12228 / 1C / PRS 101 / PAO1)) (UniProt Q9HXM5); test: Inhibition of Pseudomonas aeruginosa IMPDH extracted form Escherichia coli BL21 (DE3)pDIA17 assessed as formation of NADH at 50 uM relative to control
T1 sequence (whole entry): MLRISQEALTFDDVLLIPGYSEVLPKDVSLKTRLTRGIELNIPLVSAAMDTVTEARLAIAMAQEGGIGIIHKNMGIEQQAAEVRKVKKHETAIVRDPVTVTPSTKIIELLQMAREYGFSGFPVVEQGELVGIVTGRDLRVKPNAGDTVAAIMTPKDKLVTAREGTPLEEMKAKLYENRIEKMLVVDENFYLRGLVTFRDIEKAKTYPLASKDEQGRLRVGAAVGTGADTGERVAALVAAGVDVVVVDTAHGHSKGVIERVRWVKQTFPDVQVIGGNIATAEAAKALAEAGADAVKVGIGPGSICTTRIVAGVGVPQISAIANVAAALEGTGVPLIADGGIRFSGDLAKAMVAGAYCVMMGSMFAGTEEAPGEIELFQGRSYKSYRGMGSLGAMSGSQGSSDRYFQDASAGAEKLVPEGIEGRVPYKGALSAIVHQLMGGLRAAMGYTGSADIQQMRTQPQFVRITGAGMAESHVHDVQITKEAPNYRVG
Outline: (§1)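 His-tagged wild-type IMPDH (E. coli, P. aeruginosa or S. aureus) made in E. coli BL21(DE3)/pDIA17, purified by metal-affinity then gel filtration. NADH formation followed at 340 nm, 30 °C, with 0.2 mM IMP, 0.4 mM NAD⁺, 0.2 mM MgATP, 2 mM MgCl₂. Buffers: pa Tris-HCl 50 mM pH 8; ec Tris-HCl 50 mM pH 8, KCl 50 mM; sa Na₂CO₃ 50 mM pH 9.2, KCl 20 mM. Compound at 50 μM; % inhibition vs compound-free activity.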

[2] = biological target: T2, Inosine-5'-monophosphate dehydrogenase (Pseudomonas aeruginosa (strain ATCC 15692 / DSM 22644 / CIP 104116 / JCM14847 / LMG 12228 / 1C / PRS 101 / PAO1), UniProt Q9HXM5); test: Inhibition of Pseudomonas aeruginosa IMPDH extracted form Escherichia coli BL21 (DE3)pDIA17 assessed as formation of NADH; settings: read-out: I50
T2 sequence (Q9HXM5 whole entry): T1 sequence (whole entry)

[3] = biological target: T3, Inosine-5'-monophosphate dehydrogenase (Escherichia coli K-12) (UniProt P0ADG7); test: Inhibition of Escherichia coli IMPDH extracted form Escherichia coli BL21 (DE3)pDIA17 assessed as formation of NADH at 50 uM relative to control; outline: as §1
T3 sequence (whole entry): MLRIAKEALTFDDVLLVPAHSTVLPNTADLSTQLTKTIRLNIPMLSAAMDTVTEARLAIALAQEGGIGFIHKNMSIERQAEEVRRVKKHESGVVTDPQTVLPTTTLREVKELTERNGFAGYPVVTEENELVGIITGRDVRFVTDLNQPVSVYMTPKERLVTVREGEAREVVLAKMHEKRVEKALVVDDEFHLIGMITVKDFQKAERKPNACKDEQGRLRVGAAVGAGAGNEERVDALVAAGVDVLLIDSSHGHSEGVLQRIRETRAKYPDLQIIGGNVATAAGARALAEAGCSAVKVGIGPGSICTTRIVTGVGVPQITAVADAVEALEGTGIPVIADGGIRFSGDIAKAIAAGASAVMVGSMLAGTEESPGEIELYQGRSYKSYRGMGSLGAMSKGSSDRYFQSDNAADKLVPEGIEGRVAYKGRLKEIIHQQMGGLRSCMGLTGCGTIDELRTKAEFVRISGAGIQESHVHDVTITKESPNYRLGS

Staphylococcus aureus [4] = test: Inhibition of Staphylococcus aureus IMPDH extracted form Escherichia coli BL21 (DE3)pDIA17 assessed as formation of NADH at 50 uM relative to control; outline: as §1
[5] = biological target: Inosine-5'-monophosphate dehydrogenase 2 (Homo sapiens) (UniProt P12268); test: Inhibition of human IMPDH2 extracted form Escherichia coli BL21 (DE3)pDIA17 assessed as formation of NADH at 50 uM
Chain of Inosine-5'-monophosphate dehydrogenase 2 (Homo sapiens) (P12268 2-514 limits assumed): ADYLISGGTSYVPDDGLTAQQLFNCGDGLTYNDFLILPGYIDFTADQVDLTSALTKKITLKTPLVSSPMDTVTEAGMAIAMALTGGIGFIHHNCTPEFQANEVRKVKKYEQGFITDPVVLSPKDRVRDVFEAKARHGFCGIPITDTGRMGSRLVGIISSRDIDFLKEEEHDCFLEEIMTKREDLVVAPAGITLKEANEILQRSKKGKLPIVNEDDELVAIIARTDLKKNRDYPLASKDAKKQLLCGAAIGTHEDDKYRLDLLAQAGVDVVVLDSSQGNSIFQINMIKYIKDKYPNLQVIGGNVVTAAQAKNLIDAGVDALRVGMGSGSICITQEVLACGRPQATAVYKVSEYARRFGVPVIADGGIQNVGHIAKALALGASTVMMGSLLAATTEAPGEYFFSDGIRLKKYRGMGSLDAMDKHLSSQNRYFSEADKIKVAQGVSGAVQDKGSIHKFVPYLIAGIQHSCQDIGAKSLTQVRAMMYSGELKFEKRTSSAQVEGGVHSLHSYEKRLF

Staphylococcus aureus [6] = test: Antibacterial activity against methicillin-resistant Staphylococcus aureus ATCC 43300 assessed as growth inhibition at 32 ug/ml relative to control; assay type: functional
Escherichia coli = test: Inhibition of Escherichia coli IMPDH delta Bateman domain extracted form Escherichia coli BL21 (DE3)pDIA17 assessed as formation of NADH at 50 uM relative to control
Outline: (§2)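 Bateman-domain-deleted IMPDH (E. coli or P. aeruginosa), His-tagged, made in E. coli BL21(DE3)/pDIA17. NADH formation at 340 nm, 30 °C, 0.2 mM IMP, 0.4 mM NAD⁺, 0.2 mM MgATP, 2 mM MgCl₂. Buffer: ec Tris-HCl 50 mM pH 9, KCl 100 mM; pa Tris-HCl 50 mM pH 8, KCl 100 mM. Compound 50 μM; % inhibition relative to uninhibited enzyme.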

[7] = Inhibition of Escherichia coli IMPDH delta Bateman domain extracted form Escherichia coli BL21 (DE3)pDIA17 assessed as formation of NADH; settings: read-out: I50
Outline: (§3)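 Bateman-domain-deleted IMPDH (E. coli or P. aeruginosa) from E. coli BL21(DE3)/pDIA17; NADH at 340 nm, 30 °C, 0.2 mM IMP, 0.4 mM NAD⁺, 0.2 mM MgATP, 2 mM MgCl₂; buffers as per variant (ec Tris-HCl pH 9/KCl 100 mM; pa Tris-HCl pH 8/KCl 100 mM). I50 by dose-response logistic fit, at least three experiments.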

Pseudomonas aeruginosa = test: Inhibition of Pseudomonas aeruginosa IMPDH delta Bateman domain extracted form Escherichia coli BL21 (DE3)pDIA17 assessed as formation of NADH at 50 uM relative to control; outline: as §2
[8] = Inhibition of Pseudomonas aeruginosa IMPDH delta Bateman domain extracted form Escherichia coli BL21 (DE3)pDIA17 assessed as formation of NADH; settings: read-out: I50; outline: as §3
[9] = biological target: T1, Inosine-5'-monophosphate dehydrogenase (Pseudomonas aeruginosa (strain ATCC 15692 / DSM 22644 / CIP 104116 / JCM14847 / LMG 12228 / 1C / PRS 101 / PAO1)); test: Non-competitive inhibition of Pseudomonas aeruginosa IMPDH in presence of 2 mM NAD+ by Michaelis-Menten equation
Outline: (§4)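 Steady-state kinetics of P. aeruginosa ΔBateman IMPDH: initial rates (NADH at 340 nm, 30 °C, Tris-HCl 50 mM pH 8, KCl 100 mM) measured across variable IMP at saturating 2 mM NAD⁺, without or with several inhibitor concentrations; data from at least three experiments fitted to Michaelis–Menten and shown as Lineweaver-Burk plots.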

[10] = biological target: T1, Inosine-5'-monophosphate dehydrogenase (Pseudomonas aeruginosa (strain ATCC 15692 / DSM 22644 / CIP 104116 / JCM14847 / LMG 12228 / 1C / PRS 101 / PAO1)); test: Non-competitive inhibition of Pseudomonas aeruginosa IMPDH by Lineweaver-Burk plot analysis; outline: as §4
[11] = tested on: Mycobacterium tuberculosis; test: Inhibition of Mycobacterium tuberculosis TMP kinase using 0.05 dTMP and 0.5 mM MgATP by measuring NADH consumption at 20 uM by coupled spectrophotometric assay
Outline: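 Recombinant M. tuberculosis TMP kinase; activity at 30 °C by NADH consumption at 340 nm in a pyruvate kinase/lactate dehydrogenase/nucleoside diphosphate kinase coupled assay (2 units each). Medium: 50 mM Tris-HCl pH 7.4, 50 mM KCl, 2 mM MgCl2, 0.2 mM NADH, 1 mM phosphoenolpyruvate. ATP held at 0.5 mM and dTMP at 0.05 mM; compound at 20 μM.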

[12] = Inhibition of Pseudomonas aeruginosa IMPDH delta Bateman domain in absence of detergent; outline: as §3
[13] = Inhibition of Pseudomonas aeruginosa IMPDH delta Bateman domain in presence of detergent by detergent-sensitive enzyme-inhibition assay
Outline: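 P. aeruginosa ΔBateman IMPDH dose-response run under reference conditions (0.2 mM IMP, 0.4 mM NAD⁺, 0.2 mM MgATP, 2 mM MgCl₂; Tris-HCl 50 mM pH 8, KCl 100 mM; 30 °C, NADH at 340 nm) with 0.01 % Triton X-100 included, to exclude colloidal aggregation; I50 from logistic fit.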

Caco-2 [14] = test: Cytotoxicity against human Caco-2 cells assessed as cell viability at 1 uM measured after 72 hrs by Alamar blue assay; assay type: toxicity, cell-based; settings: caco-2, 72 h
Outline: (§5)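 Confluent Caco-2 monolayers (seeded 1.10⁵ cells/cm², 48 h growth; DMEM 25 mM glucose, 10 % FBS, NEAA, 37 °C, 5 % CO₂) exposed 72 h; vehicle 0.1 % DMSO, 0.2 % Triton X-100 as cytotoxic control. Rinsed with PBS, 5 % Alamar Blue in FBS-free medium 30 min at 37 °C; resorufin fluorescence (ex 530/em 570 nm) relative to DMSO. Mean ± SEM, three independent experiments.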

Caco-2 [15] = test: Cytotoxicity against human Caco-2 cells assessed as cell viability at 10 uM measured after 72 hrs by Alamar blue assay; assay type: toxicity, cell-based; settings: caco-2, 72 h; outline: as §5
[16] = Metabolic stability in mouse liver microsomes assessed as recovery in presence of NADPH measured after 120 mins; assay type: ADME, Microsome; settings: read-out: Drug recovery
[17] = Metabolic stability in mouse liver microsomes assessed as recovery in absence of NADPH measured after 120 mins; assay type: ADME, Microsome; settings: read-out: Drug recovery

CC(C)(NC(=O)NCc1ccccc1)c1cccc(-c2cccs2)c1
inhibition [1]: 15%

CCOC(=O)n1cc(-c2cccc(C(C)(C)NC(=O)Nc3ccc(Cl)c([N+](=O)[O-])c3)c2)cn1
inhibition [1]: 87% | IC50 [2]: 420 nM

CC(C)(NC(=O)NCc1ccccc1)c1cccc(-c2ccccc2)c1
inhibition [1]: 16%

CC(C)(NC(=O)Nc1ccc(Cl)c([N+](=O)[O-])c1)c1cccc(-c2cccnc2F)c1
inhibition [1]: 98% | IC50 [2]: 240 nM

CCOC(=O)n1ccc(-c2cccc(C(C)(C)NC(=O)Nc3ccc(Cl)c([N+](=O)[O-])c3)c2)n1
inhibition [1]: 98% | IC50 [2]: 160 nM

CC(C)(NC(=O)Nc1ccc(Cl)c([N+](=O)[O-])c1)c1cccc(-c2c[nH]cn2)c1
inhibition [1]: 99% | IC50 [2]: 100 nM | inhibition [3]: 88% | inhibition (Staphylococcus aureus [4]): 89% | inhibition [5]: inactive | inhibition at 32 µg/mL (Staphylococcus aureus [6]): 79.3% | inhibition (Escherichia coli): 90% | IC50 [7]: 4.26 µM | inhibition (Pseudomonas aeruginosa): 99% | IC50 [8]: 150 nM | inhibition [9]: Active | inhibition [10]: Active | inhibition [11]: inactive | IC50 [12]: 150 nM | IC50 [13]: 140 nM | Activity (Caco-2 [14]): Non-toxic | Activity (Caco-2 [15]): Non-toxic | remaining at 2 h [16]: > 95% | remaining at 2 h [17]: > 95%

CC(C)(NC(=O)Nc1ccc(Cl)c([N+](=O)[O-])c1)c1cccc(-c2cc[nH]n2)c1
inhibition [1]: 99% | IC50 [2]: 110 nM | inhibition [3]: 92% | inhibition (Staphylococcus aureus [4]): 94% | inhibition [5]: inactive | inhibition at 32 µg/mL (Staphylococcus aureus [6]): 79.3% | inhibition (Escherichia coli): 88% | IC50 [7]: 4.95 µM | inhibition (Pseudomonas aeruginosa): 98% | IC50 [8]: 160 nM | inhibition [9]: Active | inhibition [10]: Active | inhibition [11]: inactive | Activity (Caco-2 [14]): Non-toxic | Activity (Caco-2 [15]): Non-toxic | remaining at 2 h [16]: > 95% | remaining at 2 h [17]: > 95%

CC(C)(NC(=O)Nc1ccc(Cl)c([N+](=O)[O-])c1)c1cccc(-c2cn[nH]c2)c1
inhibition [1]: 97% | IC50 [2]: 130 nM | inhibition [3]: 89% | inhibition (Staphylococcus aureus [4]): 93% | inhibition [5]: inactive | inhibition at 32 µg/mL (Staphylococcus aureus [6]): 61.7% | inhibition (Escherichia coli): 84% | IC50 [7]: 5.51 µM | inhibition (Pseudomonas aeruginosa): 99% | IC50 [8]: 170 nM | inhibition [9]: Active | inhibition [10]: Active | inhibition [11]: inactive | Activity (Caco-2 [14]): Non-toxic | Activity (Caco-2 [15]): Non-toxic | remaining at 2 h [16]: > 95% | remaining at 2 h [17]: > 95%

CC(C)(NC(=O)Nc1ccc(Cl)c([N+](=O)[O-])c1)c1cccc(-c2cccs2)c1
inhibition [1]: 96% | IC50 [2]: 140 nM

CC(C)(NC(=O)NCc1ccccc1)c1cccc(-c2cn[nH]c2)c1
inhibition [1]: 29%

CC(C)(NC(=O)NCc1ccccc1)c1cccc(-c2cc[nH]n2)c1
inhibition [1]: 59%

CC(C)(NC(=O)Nc1ccc(Cl)c([N+](=O)[O-])c1)c1cccc(-c2nccn2Cc2ccccc2)c1
inhibition [1]: 63%

CC(C)(NC(=O)NCc1ccccc1)c1cccc(-c2ccco2)c1
inhibition [1]: 10% | inhibition [5]: inactive | inhibition at 32 µg/mL (Staphylococcus aureus [6]): 0.49% | inhibition (Escherichia coli): 1% | inhibition (Pseudomonas aeruginosa): 6%

CC(C)(NC(=O)Nc1ccc(Cl)c([N+](=O)[O-])c1)c1cccc(-c2nccs2)c1
inhibition [1]: 97% | IC50 [2]: 110 nM

CC(C)(NC(=O)Nc1ccc(Cl)c([N+](=O)[O-])c1)c1cccc(-c2ccco2)c1
inhibition [1]: 99% | IC50 [2]: 260 nM

CCOc1ncccc1-c1cccc(C(C)(C)NC(=O)Nc2ccc(Cl)c([N+](=O)[O-])c2)c1
inhibition [1]: 95% | IC50 [2]: 590 nM

CC(C)(NC(=O)Nc1ccc(Cl)c([N+](=O)[O-])c1)c1cccc(-c2cn(C(c3ccccc3)(c3ccccc3)c3ccccc3)cn2)c1
inhibition [1]: 35%
